Screens deposited in PubChem by several laboratories.
Only some compounds are listed: those with a hit (about 2.6% of all), similar ones and a draw of the others.
Apaf-1 inh = human Apaf-1 inhibition; inhibition, % at 20 µM; AID 489030; reconstituted apoptosome caspase-3 activity, DEVD-Rh110 fluorescence; actives 0.71% (n = 330,000); O14727; active means inhibition of at least 40% at 20 µM;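 further: plate controls were DMSO wells for no effect and DEVD-CHO caspase inhibitor wells for full effect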
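Material: cell-free apoptosome with Apaf-1, procaspase-3 and caspase-9; Buffer or medium: Hepes pH 7.5 with detergent and BSA; Reagent: cytochrome c trigger plus (Z-DEVD)2-Rh110 caspase-3 substrate; Times: compound with Apaf-1, dATP, procaspase-3 30 min, then 50 min reaction, room temperature; Technique: Rh110 fluorescence intensity.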
PRMT1 FP inh = inhibitors of human PRMT1 | Q99873 | recombinant PRMT1, activity-based probe fluorescence polarization | inhibition, % at 2.79 µM | actives 1.3% (n = 370,000);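 active means inhibition above about 21% made by adding two undisclosed values, limit read from the data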
GSTO1 inh = counter-screen for RBBP9 inhibitors: inhibitors of human GSTO1; P78417; recombinant GSTO1, activity-based probe fluorescence polarization; inhibition, % at 5.96 µM; actives 1.1% (n = 300,000);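 active means inhibition above the campaign mean inhibition plus 3 SD, cut at about 35% in these data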;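 further: 0% = GSTO1-1 with DMSO and 100% = wells lacking GSTO1-1 enzyme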
TDP2 absorb = blocks human TDP2 phosphodiesterase activity | recombinant TDP2, T5PNP hydrolysis, p-nitrophenol absorbance 415 nm | actives 0.34% (n = 370,000) | inhibition, % at 12.8 µM | AID 720702;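 active means inhibition above the mean of all tested compounds plus 3 SD, set per campaign, cut at about 25% in these data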;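 further: 0% = DMSO with enzyme and 100% = buffer with substrate but no TDP2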
Target sequence (O95551 whole entry, looked up): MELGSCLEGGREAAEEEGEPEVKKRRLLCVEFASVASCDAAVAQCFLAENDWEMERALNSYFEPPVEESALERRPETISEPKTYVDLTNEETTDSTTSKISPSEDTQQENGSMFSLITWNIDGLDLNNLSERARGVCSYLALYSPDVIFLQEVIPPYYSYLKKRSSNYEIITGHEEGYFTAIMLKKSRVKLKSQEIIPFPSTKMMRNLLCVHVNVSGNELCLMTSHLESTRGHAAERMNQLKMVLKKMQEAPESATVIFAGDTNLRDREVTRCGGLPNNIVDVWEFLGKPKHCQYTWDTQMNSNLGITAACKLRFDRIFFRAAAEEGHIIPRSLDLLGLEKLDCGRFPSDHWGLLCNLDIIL
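System – recombinant human TDP2 · Quantity – TDP2 enzyme at 120 nM final · Doses – single concentration, 12.8 µM nominal, with 1% DMSO · Incubation – 2 h at 37 °C · Measured by – epi absorbance of p-nitrophenol freed from T5PNP by hydrolysis · Read-out – % inhibition relative to enzyme-containing and enzyme-free wells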
PAD4 FP inh = blocks human protein arginine deiminase 4; Q9UM07; recombinant PAD4, RCA probe fluorescence polarization; inhibition, % at 6.36 µM; actives 0.41% (n = 330,000); AID 485272;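 active means percent inhibition above a cutoff equal to the mean of all tested compounds plus 3 SD, cut at about 15% in these data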;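 further: 0% = PAD4 with RCA probe and DMSO and 100% = probe without PAD4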
PAD4 confirm = PAD4 (human) inhibition, confirmed | actives 28% (n = 1,200) | AID 488796 | inhibition, % at 6.36 µM | shares compounds with PAD4 FP inh | recombinant PAD4, RCA probe fluorescence polarization;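 active means mean inhibition across replicates above the hit cutoff set by the earlier primary screen, cut at about 15% in these data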;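 further: inhibitors block active-site labeling by the probe so polarization falls; 0% = PAD4 with probe and DMSO and 100% = probe without PAD4 enzyme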
Starred values were filed as active, the others as inactive.

Results for COCCN(C(=O)COC(=O)C1(C)CC1(Cl)Cl)c1c(N)n(Cc2ccccc2)c(=O)[nH]c1=O (stereo unspecified) ?
Apaf-1 inh: 11; PRMT1 FP inh: -2; GSTO1 inh: 7; TDP2 absorb: -6; PAD4 FP inh: 7

How did CC(=O)Nc1ccc(NC(=O)Nc2cccc(Cl)c2)cc1 do in these assays?
Apaf-1 inh: 0; PRMT1 FP inh: 3; GSTO1 inh: -1; TDP2 absorb: -15; PAD4 FP inh: -5

How did CCOC(=O)[C@]12CCCC=C1N(CCC1=CCCCC1)C(=O)[C@H](CC(=O)NCc1cccc3ccccc13)C2 do in these assays?
PRMT1 FP inh: 1; TDP2 absorb: -7

How did CN(CCO)c1cccc2c1S(=O)(=O)N[C@H](Cc1ccccc1)CO2 do in these assays?
PRMT1 FP inh: -3; TDP2 absorb: 10

Results for Cc1c(C(=O)Oc2ccc(-c3cnc4ccccc4n3)cc2)cccc1[N+](=O)[O-] ?
Apaf-1 inh: -6; PRMT1 FP inh: 20; GSTO1 inh: -2; TDP2 absorb: -5; PAD4 FP inh: 62*; PAD4 confirm: 57*

What do the screens show for `CC(C)C[C@@H](CNCC(=O)[C@H](Cc1c[nH]c2ccccc12)NC(=O)c1[nH]cnc1C(=O)N[C@@H](C)CN)NC(=O)c1nc[nH]c1C(=O)N[C@@H](C)C(=O)O`?
PRMT1 FP inh: 2; TDP2 absorb: 8

Results for CCCCN(C)C1=CC2=CC(=C(C#N)C#N)CCC2CC1 (stereo unspecified) ?
Apaf-1 inh: -76; PRMT1 FP inh: -66; GSTO1 inh: 2; TDP2 absorb: 5; PAD4 FP inh: 46*; PAD4 confirm: 21*

What do the screens show for `Nc1[nH]c(C(=O)c2ccccc2)c(-c2ccc(Br)cc2)c1C(=O)NCCCN1CCOCC1`?
PRMT1 FP inh: -3; TDP2 absorb: -2

What do the screens show for `Cc1ccc(NC(=O)OC2CC3CC2[C@H]2CCCCN2C3)cc1C` (stereo partly specified)?
PRMT1 FP inh: -5; TDP2 absorb: 11

What do the screens show for `CC(NC(=O)c1c(O)c2ccccc2[nH]c1=O)c1ccccc1` (stereo unspecified)?
Apaf-1 inh: 1; PRMT1 FP inh: -1; GSTO1 inh: 3; TDP2 absorb: 2; PAD4 FP inh: 16*; PAD4 confirm: 5

How did COc1cc(-c2nc(C(=O)NCC3CCCO3)cc3c2[nH]c2ccccc23)cc(OC)c1OC (stereo unspecified) do in these assays?
Apaf-1 inh: 0; PRMT1 FP inh: 1; GSTO1 inh: -8; TDP2 absorb: -4; PAD4 FP inh: 33*; PAD4 confirm: 38*

Results for C#CCn1c2ccccc2c(=O)n1CCOc1ccccc1OC ?
PRMT1 FP inh: 4; TDP2 absorb: 3

What do the screens show for `Cc1[nH][nH]c(=O)c1C(c1ccc(Br)cc1)c1c(C)[nH][nH]c1=O`?
Apaf-1 inh: 12; PRMT1 FP inh: 2; GSTO1 inh: 16; TDP2 absorb: -4; PAD4 FP inh: -12

Results for NC(=O)c1oc2ccccc2c1NC(=O)C1CC(=O)N(c2ccccc2)C1 (stereo unspecified) ?
Apaf-1 inh: 2; GSTO1 inh: 7; PAD4 FP inh: 18*; PAD4 confirm: 27*

How did CC(=O)N1CCN(S(=O)(=O)c2cccc(C(=O)OCC(=O)N(CCC#N)c3ccc(F)cc3)c2)CC1 do in these assays?
Apaf-1 inh: 0; PRMT1 FP inh: 1; TDP2 absorb: -10; PAD4 FP inh: 29*; PAD4 confirm: 3

What do the screens show for `CN1CCN(S(=O)(=O)c2cccc(C(=O)Nc3sc4c(c3-c3nc5ccccc5[nH]3)CCCC4)c2)CC1`?
Apaf-1 inh: -1; PRMT1 FP inh: 1; GSTO1 inh: 33; TDP2 absorb: -6; PAD4 FP inh: 19*; PAD4 confirm: 2

Results for COC(=O)COc1ccc(C(c2c(C)[nH][nH]c2=O)c2c(C)[nH][nH]c2=O)cc1 ?
Apaf-1 inh: 2; PRMT1 FP inh: 2; TDP2 absorb: 13

Results for Cc1ccc(CC(C)(O)CC(C)(O)Cc2ccc(C)cc2)cc1 (stereo unspecified) ?
PRMT1 FP inh: -3; TDP2 absorb: 1

Results for CCOc1ccc(NC(=O)CN(C)C(=O)CN2C(=O)C3CCCCC3C2=O)cc1OCC (stereo unspecified) ?
Apaf-1 inh: -3; PRMT1 FP inh: -2; TDP2 absorb: 3; PAD4 FP inh: -1

How did Cc1cc(C)c(C#N)c(Sc2ccccc2N)n1 do in these assays?
Apaf-1 inh: -9; PRMT1 FP inh: -1; GSTO1 inh: 1; TDP2 absorb: 5; PAD4 FP inh: 21*; PAD4 confirm: 52*
